Our source for the IC50 and MIC values is ChEMBL document CHEMBL1773031, “Maklamicin, an antibacterial polyketide from an endophytic Micromonospora sp” (J Nat Prod, 2011).

≈ marks a conversion by molar mass, not a printed value. Where only a bound is given, the exact number is not on record here.

One may read the IC50 as the concentration that gives 50% inhibition. A low value points to inhibition by little substance. The term MIC denotes the least concentration at which growth counts as inhibited. A higher MIC goes with a need for much substance.

Assay [1] deals with HeLa. Briefly: Cytotoxicity against human HeLa cells after 48 hrs by MTT assay. It is filed as functional, cell-based. For orientation: Formazan colour is commonly taken as a measure of viable cells.
Assay [2] relates to MCF7. Briefly: Cytotoxicity against human MCF7 cells after 48 hrs by MTT assay. Type of assay: functional, cell-based. To be noted: MCF7, 48 h.
Assay [3] has as its system Micrococcus luteus. Briefly: Antimicrobial activity against Micrococcus luteus ATCC 9343 after 20 hrs by microplate reader assay. Type of assay: functional. To be noted: ATCC 9343, 20 h. In short, it runs like this: (§1)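 Grown in Mueller Hinton broth on a reciprocal shaker for 20 h at 30 °C, then pelleted and resuspended in saline at 1 × 10^5 cells/mL. The suspension was mixed into fresh broth in 96-well plates with test sample in DMSO. Plates were incubated for 20 h at 30 °C, and growth was read as absorbance at 650 nm.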

In assay [4] the test system is Bacillus subtilis. Briefly: Antimicrobial activity against Bacillus subtilis PCI219 after 20 hrs by microplate reader assay. It is filed as functional. The settings on record: PCI219, 20 h. The procedure, abridged: as §1
Assay [5] deals with Bacillus cereus. Briefly: Antimicrobial activity against Bacillus cereus NBRC 15305 after 20 hrs by microplate reader assay. Type of assay: functional. The settings on record: NBRC 15305, 20 h. The procedure, abridged: as §1
Assay [6] has as its system Enterococcus faecalis. Briefly: Antimicrobial activity against Enterococcus faecalis NBRC 100480 after 20 hrs by microplate reader assay. It is filed as functional. The settings on record: NBRC 100480, 20 h. In short, it runs like this:
as §1

Assay [7] deals with Escherichia coli. The experiment in a line: Antimicrobial activity against Escherichia coli NIH-JC2 after 20 hrs by microplate reader assay. It is filed as functional. The settings on record: NIH-JC2, 20 h. In short, it runs like this: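 The E. coli preculture was grown in Mueller Hinton broth, shaken for 20 h at 30 °C, centrifuged and suspended in saline at 1 × 10^5 cells/mL. The suspension was combined in broth with sample dissolved in DMSO. Incubation was 20 h at 37 °C, with absorbance at 650 nm read on a microplate reader.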

Assay [8] relates to Staphylococcus aureus. The experiment in a line: Antimicrobial activity against Staphylococcus aureus IFO 12732 after 20 hrs by microplate reader assay. Type of assay: functional. The settings on record: IFO 12732, 20 h. In short, it runs like this: as §1
For assay [9], the system named is Candida albicans. Briefly: Antimicrobial activity against Candida albicans IFO 1594 after 20 hrs by microplate reader assay. Type of assay: functional. The settings on record: IFO 1594, 20 h. In short, it runs like this:
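Yeast Nitrogen Base supplemented with 2% glucose was the medium. Cells were shaken for 20 h at 30 °C, pelleted and resuspended in saline at 1 × 10^5 cells/mL. They were mixed in medium with DMSO sample solution in 96-well plates and incubated for 20 h at 30 °C. Growth was measured as absorbance at 650 nm.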

For `C[C@H]1CC[C@@H]2[C@H](C=C[C@H]3[C@H](C)/C=C/C[C@]4(C)C=C(CO)[C@H](C[C@@H](C)O)C[C@]45OC(=O)C(=C5O)C(=O)[C@@]23C)C1` [MAKLAMICIN], the figures for the IC50 in assay [1] and in [2] were 17 µM and 34 µM, respectively. The MIC is 0.2 µg/mL (≈ 0.381 µM) in assay [3]; 1.7 µg/mL (≈ 3.24 µM) in assay [4]; 6.5 µg/mL (≈ 12.4 µM) in assay [5]; 13 µg/mL (≈ 24.8 µM) in [6]; > 50 µg/mL in [7]; 13 µg/mL (≈ 24.8 µM) in assay [8]. For the same compound, the MIC in [9] stood at 50 µg/mL (≈ 95.3 µM).
For `CN(C)[C@@H]1C(O)=C(C(N)=O)C(=O)[C@@]2(O)C(O)=C3C(=O)c4c(O)cccc4[C@@](C)(O)[C@H]3C[C@@H]12.Cl` [TETRACYCLINE HYDROCHLORIDE], the minimum inhibitory concentration (MIC) turned out to be 0.1 µg/mL in assay [3]; 0.05 µg/mL in assay [4]; 1.5 µg/mL in assay [5]; 0.2 µg/mL in assay [6]; 0.8 µg/mL in assay [7]; 0.05 µg/mL in [8].
